The test system of series [1] is Acinetobacter baumannii. The series can be described thus: Antibacterial activity against Acinetobacter baumannii ATCC 19606 after 18 to 20 hrs by microbroth dilution method. It is filed as functional. In a few lines:
(§1)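 CLSI microbroth dilution, adapted. Mid-log bacteria, 2 × 10^6 CFU/mL in Mueller-Hinton broth, mixed 1:1 with MH broth holding peptide in serial 2-fold dilutions in 20% ethanol (0.75-48 μM). Incubated 18-20 h at 37 °C; growth read as A600. MIC is the lowest concentration giving 100% growth inhibition.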
(In general: Dilution methods test growth across graded concentrations, often in twofold steps.)

Series [2] concerns Acinetobacter junii. The series can be described thus: Antibacterial activity against […] Acinetobacter junii RT-4 after 18 to 20 hrs by microbroth dilution method. It counts as functional. The method in brief:
as §1

Series [3] relates to Enterococcus faecalis. The series can be described thus: Antibacterial activity against Enterococcus faecalis ATCC 29212 after 18 to 20 hrs by microbroth dilution method. It counts as functional. The method in brief:
as §1

Series [4] has as its system Escherichia coli. The series can be described thus: Antibacterial activity against Escherichia coli ATCC 25922 after 18 to 20 hrs by microbroth dilution method. It counts as functional. In a few lines:
as §1

Series [5] has as its system Escherichia coli. The series can be described thus: Antibacterial activity against Escherichia coli D21 after 18 to 20 hrs by microbroth dilution method. It counts as functional. In a few lines: as §1
The test system of series [6] is Pseudomonas syringae. Briefly: Antibacterial activity against Pseudomonas syringae pv tobaci after 18 to 20 hrs by microbroth dilution method. It counts as functional. In a few lines:
as §1

The subject of series [7] is Pseudomonas aeruginosa. The series can be described thus: Antibacterial activity against Pseudomonas aeruginosa ATCC 15692 after 18 to 20 hrs by microbroth dilution method. It is filed as functional. The method in brief: as §1
Series [8] has as its system Pseudomonas aeruginosa. Briefly: Antibacterial activity against Pseudomonas aeruginosa ATCC 27853 after 18 to 20 hrs by microbroth dilution method. It is filed as functional. The method in brief: as §1
Series [9] has as its system Yersinia pseudotuberculosis. Briefly: Antibacterial activity against Yersinia pseudotuberculosis YPIII after 18 to 20 hrs by microbroth dilution method. It is filed as functional. The method in brief: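 Broth microdilution adapted from CLSI. Mid-log bacteria at 2 × 10^6 CFU/mL in Mueller-Hinton broth were mixed 1:1 with MH broth containing peptide in serial 2-fold dilutions (peptide in 20% ethanol), 0.75-48 μM. Plates were incubated 18-20 h at 37 °C and growth was read as A600. MIC is the concentration giving 100% growth inhibition.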

Series [10] has as its system Priestia megaterium. The series can be described thus: Antibacterial activity against Bacillus megaterium Bm11 after 18 to 20 hrs by microbroth dilution method. It is filed as functional. In a few lines:
as §1

Series [11] has as its system Staphylococcus aureus. The series can be described thus: Antibacterial activity against Staphylococcus aureus ATCC 25923 after 18 to 20 hrs by microbroth dilution method. It is filed as functional. In a few lines: as §1
The test system of series [12] is Staphylococcus aureus. The series can be described thus: Antibacterial activity against Staphylococcus aureus Cowan I after 18 to 20 hrs by microbroth dilution method. It counts as functional. In a few lines:
as §1

Series [13] concerns Staphylococcus capitis. The series can be described thus: Antibacterial activity against Staphylococcus capitis after 18 to 20 hrs by microbroth dilution method. It is filed as functional. The method in brief:
as §1

Series [14] has as its system Staphylococcus epidermidis. Briefly: Antibacterial activity against Staphylococcus epidermidis ATCC 12228 after 18 to 20 hrs by microbroth dilution method. It is filed as functional. The method in brief:
as §1

The subject of series [15] is Streptococcus pyogenes. Briefly: Antibacterial activity against Streptococcus pyogenes ATCC 21547 after 18 to 20 hrs by microbroth dilution method. It is filed as functional. The method in brief:
as §1

Series [16] relates to Candida albicans. Briefly: Antifungal activity against Candida albicans ATCC 10231 after 18 to 20 hrs by microbroth dilution method. It counts as functional. In a few lines:
(§2)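 Yeasts tested by adapted CLSI microbroth dilution in Winge medium. Peptide given in serial 2-fold dilutions (0.75-48 μM, made in 20% ethanol). Incubation 18-20 h at 30 °C, read at A600. MIC taken as the concentration giving complete (100%) growth inhibition.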

The subject of series [17] is Schizosaccharomyces pombe. Briefly: Antifungal activity against Schizosaccharomyces pombe after 18 to 20 hrs by microbroth dilution method. It counts as functional. In a few lines:
as §2

The test system of series [18] is Saccharomyces cerevisiae. Briefly: Antifungal activity against Saccharomyces cerevisiae after 18 to 20 hrs by microbroth dilution method. It is filed as functional. In a few lines:
as §2

The nature of series [19]: Toxicity in human erythrocytes assessed as hemolysis at 24 uM after 40 mins. It counts as cell-based, Erythrocyte. The note with it: read-out: Activity. In a few lines:
(§3)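 Human red blood cells suspended in 0.9% (w/v) NaCl and incubated 40 min at 37 °C with gentle mixing with serial 2-fold peptide dilutions (peptide predissolved in 20% ethanol). Spun 5 min at 900g; supernatant read at 415 nm. Cells lysed in distilled water set the 100% lysis reference.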

Series [20] in a line: Toxicity in human erythrocytes assessed as hemolysis at 12 uM after 40 mins. The note with it: read-out: Activity. It is filed as cell-based, Erythrocyte. The method in brief: as §3
The nature of series [21]: Toxicity in human erythrocytes assessed as hemolysis at 6 uM after 40 mins. The note with it: read-out: Activity. It counts as cell-based, Erythrocyte. The method in brief: as §3
A short description of series [22]: Toxicity in human erythrocytes assessed as hemolysis at 3 uM after 40 mins. It counts as cell-based, Erythrocyte. The note with it: read-out: Activity. In a few lines: as §3
Series [23] can be described thus: Toxicity in human erythrocytes assessed as hemolysis at 1.5 uM after 40 mins. It counts as cell-based, Erythrocyte. The note with it: read-out: Activity. The method in brief:
as §3

≈ marks a conversion by molar mass, not a printed value. Where a SMILES comes first, the peptide text is derived from it. A value given as a limit tells only on which side of the number the result lay.

One may read the MIC as the lowest concentration found to suppress growth. In the case of `CC(C)C[C@H](NC(=O)[C@H](CC(C)C)NC(=O)[C@H](CCCNC(=N)N)NC(=O)CNC(=O)[C@H](CC(C)C)NC(=O)[C@H](CC(C)C)NC(=O)[C@H](CCCCN)NC(=O)[C@H](CO)NC(=O)[C@H](CC(C)C)NC(=O)[C@H](Cc1c[nH]c2ccccc12)NC(=O)[C@H](CCC(N)=O)NC(=O)[C@H](CC(C)C)NC(=O)[C@@H](N)CC(C)C)C(N)=O` (H-LLQWLSKLLGRLL-NH2), the minimal inhibitory concentration (MIC) in series [1] stood at 12 µM (≈ 18.6 µg/mL); in [2], 24 µM (≈ 37.2 µg/mL); in series [3], 3 µM (≈ 4.66 µg/mL); in series [4], 6 µM (≈ 9.31 µg/mL); in series [5] it was 12 µM (≈ 18.6 µg/mL); in [6], 6 µM (≈ 9.31 µg/mL). The MIC in [7] came out at 12 µM (≈ 18.6 µg/mL); in series [8], 24 µM (≈ 37.2 µg/mL); in [9], 3 µM (≈ 4.66 µg/mL); in series [10], 1.5 µM (≈ 2.33 µg/mL); in series [11], 3 µM (≈ 4.66 µg/mL); in series [12], 1.5 µM (≈ 2.33 µg/mL). Besides, the MIC in [13] came out at 1.5 µM (≈ 2.33 µg/mL); in series [14], 1.5 µM (≈ 2.33 µg/mL); in series [15], 6 µM (≈ 9.31 µg/mL); in series [16], 6 µM (≈ 9.31 µg/mL); in series [17], 3 µM (≈ 4.66 µg/mL); in [18], 3 µM (≈ 4.66 µg/mL). In addition, in [19], the hemolysis at 40 min, 24 µM is 100%. For the same compound, the hemolysis at 40 min, 12 µM in [20] was 73%. Besides, the hemolysis at 40 min, 6 µM in series [21] stood at 25%. The hemolysis at 40 min, 3 µM in series [22] was determined as 9%. Besides, the hemolysis at 40 min, 1.5 µM in series [23] was 4%.

Turning to `CC(C)C[C@H](NC(=O)[C@H](Cc1c[nH]c2ccccc12)NC(=O)[C@H](CCCNC(=N)N)NC(=O)CNC(=O)[C@H](CC(C)C)NC(=O)[C@H](CC(C)C)NC(=O)[C@H](CCCCN)NC(=O)[C@H](CO)NC(=O)[C@H](CC(C)C)NC(=O)[C@H](Cc1c[nH]c2ccccc12)NC(=O)[C@H](CCC(N)=O)NC(=O)[C@H](CC(C)C)NC(=O)[C@@H](N)CC(C)C)C(N)=O` (H-LLQWLSKLLGRWL-NH2), the MIC in series [1] is 6 µM (≈ 9.75 µg/mL); in [2], 6 µM (≈ 9.75 µg/mL); in series [3], 12 µM (≈ 19.5 µg/mL); in series [4] it was over 48 µM; in series [5] it was over 48 µM; in [6], 12 µM (≈ 19.5 µg/mL). In addition, the MIC was over 48 µM in series [7]; over 48 µM in [8]; 6 µM (≈ 9.75 µg/mL) in [9]; 3 µM (≈ 4.88 µg/mL) in series [10]; 6 µM (≈ 9.75 µg/mL) in series [11]; 6 µM (≈ 9.75 µg/mL) in [12]. For the same compound, the MIC amounted to 6 µM (≈ 9.75 µg/mL) in series [13]; 3 µM (≈ 4.88 µg/mL) in series [14]; 6 µM (≈ 9.75 µg/mL) in series [15]; 12 µM (≈ 19.5 µg/mL) in series [16]; 6 µM (≈ 9.75 µg/mL) in series [17]; 12 µM (≈ 19.5 µg/mL) in [18]. For the same compound, the hemolysis at 40 min, 24 µM in [19] amounted to 100%. Further, the hemolysis at 40 min, 12 µM in [20] was determined as 100%. Also, in [21], the hemolysis at 40 min, 6 µM was determined as 78%. The hemolysis at 40 min, 3 µM in series [22] was determined as 13%. In addition, the hemolysis at 40 min, 1.5 µM in series [23] turned out to be 8%.

With `CC[C@H](C)[C@H](NC(=O)[C@H](CCCNC(=N)N)NC(=O)CNC(=O)[C@H](CC(C)C)NC(=O)[C@H](Cc1ccccc1)NC(=O)[C@H](CCCCN)NC(=O)[C@H](CO)NC(=O)[C@H](Cc1ccccc1)NC(=O)[C@H](Cc1c[nH]c2ccccc12)NC(=O)[C@H](CCC(N)=O)NC(=O)[C@@H](NC(=O)[C@@H](N)Cc1ccccc1)C(C)C)C(=O)N[C@@H](CC(C)C)C(N)=O` [TEMPORIN L], the MIC in series [1] turned out to be 6 µM (≈ 9.84 µg/mL); in [2], 3 µM (≈ 4.92 µg/mL); in series [3], 6 µM (≈ 9.84 µg/mL); in series [4], 12 µM (≈ 19.7 µg/mL); in series [5], 12 µM (≈ 19.7 µg/mL); in series [6], 6 µM (≈ 9.84 µg/mL). In addition, the MIC in series [7] is 24 µM (≈ 39.4 µg/mL); in [8], over 48 µM; in series [9], 3 µM (≈ 4.92 µg/mL); in series [10], 1.5 µM (≈ 2.46 µg/mL); in series [11] it was 3 µM (≈ 4.92 µg/mL); in series [12] it was 3 µM (≈ 4.92 µg/mL). Besides, the MIC in [13] was 1.5 µM (≈ 2.46 µg/mL); in series [14], 3 µM (≈ 4.92 µg/mL); in series [15], 6 µM (≈ 9.84 µg/mL); in [16], 12 µM (≈ 19.7 µg/mL); in [17] it was 6 µM (≈ 9.84 µg/mL); in series [18], 6 µM (≈ 9.84 µg/mL). Further, the hemolysis at 40 min, 24 µM in [19] came out at 94%. The hemolysis at 40 min, 12 µM in series [20] stood at 92%. For the same compound, in [21], the hemolysis at 40 min, 6 µM came out at 48%. Besides, the hemolysis at 40 min, 3 µM in series [22] is 13%. Also, in [23], the hemolysis at 40 min, 1.5 µM worked out at 3%.
